Source: PubChem (The Scripps Research Institute Molecular Screening Center)
A selection: hits, their analogues and other compounds. The true share with any hit is near 1.9%.
DDE Tn6 FP inh = DD(E)-Tn6 binding inhibition, primary FP screen. Fibrin DD(E) TRITC-Tn6 fluorescence polarization displacement. P02675. inhibition, % at 8.3 µM. AID 720509. 370,000 compounds, 0.21% hits;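 active = inhibition above a per-campaign cutoff: mean of compounds within control limits plus 3 SD, cut at about 15% in these data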;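 note: 0% = median of all compound wells on the plate and 100% = blocking peptide control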
Target sequence (P02675 whole entry, looked up): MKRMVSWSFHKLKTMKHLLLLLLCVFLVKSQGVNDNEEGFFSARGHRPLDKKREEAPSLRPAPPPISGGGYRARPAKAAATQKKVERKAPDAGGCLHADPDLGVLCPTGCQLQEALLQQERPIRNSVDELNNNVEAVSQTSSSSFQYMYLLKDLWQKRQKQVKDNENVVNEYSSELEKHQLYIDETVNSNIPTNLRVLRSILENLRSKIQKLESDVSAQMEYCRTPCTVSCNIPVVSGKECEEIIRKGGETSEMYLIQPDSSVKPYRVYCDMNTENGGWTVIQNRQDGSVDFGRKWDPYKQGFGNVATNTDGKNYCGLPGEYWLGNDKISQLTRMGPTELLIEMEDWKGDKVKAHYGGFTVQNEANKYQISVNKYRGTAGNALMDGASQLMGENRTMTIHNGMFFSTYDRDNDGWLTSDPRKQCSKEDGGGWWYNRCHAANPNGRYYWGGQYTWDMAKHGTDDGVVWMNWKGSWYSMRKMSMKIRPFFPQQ
Tn7 DDE FP = inhibitors of Tn7 peptide binding to human fibrin DD(E). 370,000 compounds, 0.13% hits. inhibition, % at 8.3 µM. FP displacement of FITC-Tn7 peptide from fibrin DD(E); 0% = median of compound wells per plate. P02675. AID 720508;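 active = inhibition above the mean of compounds falling within the control limits plus 3 SD of them, cut at about 14% in these data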;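 note: 0% = plate median of compound wells and 100% = 10 µM Aha-Tn7 peptide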
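system = human fibrin DD(E) protein | quantity = DD(E) 2 µM final | medium = Tris/NaCl/CaCl2 buffer, pH 7.8 | also added = labelled Tn7 tracer, 0.1 µM | compound dosing = single point at 8.3 µM | timing = compound with protein 10 min, then 3 h after probe, room temperature | signal = FP measurement | benchmarks = Aha-Tn7 high control | repeats = one replicate per compound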
MBD2 inh = inhibitors of human MBD2 binding to methylated oligonucleotide; inhibition, % at 4.4 µM; 370,000 compounds, 0.31% hits; AID 686964; Q9UBB5; TR-FRET; in the data active = inhibition above about 13%
TDP2 inh = TDP2 (human) inhibition, absorbance primary screen; O95551; recombinant TDP2, T5PNP hydrolysis, p-nitrophenol absorbance 415 nm; inhibition, % at 12.8 µM; 370,000 compounds, 0.34% hits; AID 720702;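 active = inhibition above the mean of all tested compounds plus 3 SD, set per campaign, cut at about 25% in these data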;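 note: 0% = DMSO with enzyme and 100% = buffer with substrate but no TDP2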
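Assay system: recombinant human TDP2 / Reagent: T5PNP substrate at 5 mM, a TopII-DNA adduct mimic / Measured by: epi absorbance from released p-nitrophenol / Evaluation: % inhibition relative to enzyme-containing and enzyme-free wells / Control set: enzyme-free and DMSO wells / Replicates: each compound tested once, singlicate / Schedule: enzyme reaction with compound for 2 h at 37 °C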
UHRF1 MBD2 ctr = UHRF1 methyl-DNA binding inhibition; Q96T88; UHRF1 binding to methylated oligo, TR-FRET; inhibition, % at 4.4 µM; 370,000 compounds, 0.75% hits; in the data active = inhibition above about 21%;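 note: UHRF1 SRA domain binding a hemimethylated CpG hairpin DNA probe; 0% = median of test compound wells and 100% = reference inhibitor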
LEDGF integ inh = blocks HIV-1 LEDGF/p75-dependent DNA integration; 370,000 compounds, 0.64% hits; AID 743269; TR-FRET IN-LEDGF/p75 DNA integration, Eu/Cy5; inhibition, % at 3.7 µM;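 active = inhibition above the screen-wide mean plus 3 SD, cut at about 13% in these data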;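 note: signal is the Cy5 over europium emission ratio at 671 and 618 nm; 0% = plate median of compound wells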
Numbers without * were called inactive.

SMILES	DDE Tn6 FP inh	Tn7 DDE FP	MBD2 inh	TDP2 inh	UHRF1 MBD2 ctr	LEDGF integ inh
O=C(Cn1cc(COc2c(Br)cc(F)cc2Br)nn1)c1ccc(O)cc1	0	2	13	-7	21*	3
O=C(Nc1ccc(Cl)c(Cl)c1)Oc1ccc(NC(=O)c2ccco2)cc1	-1	19*	-7	-2	-4	-3
COCC(C)OC(=O)/C(C#N)=C\c1coc2ccc(C)cc2c1=O (centres undefined)	5	2	-2	-1	45*	4
COc1ccc(/C=C(\NC(=O)c2ccccc2)C(=O)N2CCCCC2)cc1OC	-8	-3	-2	-9	56*	7
CCOC(=O)CC1(O)CSc2nc(N)cc(=O)n21 (centres undefined)	-6	-1	-2	-3	0	5
COCc1cc(=O)n2[nH]c(-c3ccco3)cc2n1	-5	5	4	6	-2	-3
Cc1cc2c(nc1C)CCCN2Cc1ccccn1	7	7	1	8	-4	0
C[C@H](c1ccccc1)N1C[C@@H](COCc2ccccc2)Oc2cccc(N3CCCCC3)c2S1(=O)=O	2	10	2	12	-1	-6
COc1ccc(N(C(=O)CS(=O)CC(=O)Nc2ccc(F)cc2)C(C(=O)NC2CCCCC2)c2cccs2)cc1 (centres undefined)	5	1	0	5	-2	15*
COC(=O)c1cc2c(c3c4cc(OC)ccc4n(S(=O)(=O)c4ccccc4)c13)C(=O)N(C)C2	9	-1	-2	2	0	3
Cc1c(C(=O)Nc2ccc(Cl)cc2)c2ccccn2c1CCc1ccncc1	-1	-1	0	3	24*	-4
Cc1cc(C(=O)NP(=O)(N2CCOCC2)N2CCOCC2)c(C)n1-c1ccc(Br)cc1	0	-1	6	7	21*	0
Cc1ccc2occ(/C=N/NC(=O)[C@@H](N)Cc3ccccc3)c(=O)c2c1	-7	7	-5	15	-3	1
Cc1ccc(C(=O)OCC(=O)N2CCCCCC2)c(O)c1	-4	2	2	6	29*	-5
Cc1ccc(Cn2cc(COC(=O)NCCc3c[nH]c4ccccc34)nn2)cc1	-1	-2	13	1	2	-3
COCC1CN(CCc2ccc(F)cc2)S(=O)(=O)c2c(OCCN3C(=O)[C@@H]4[C@H](C3=O)[C@@H]3C=C[C@H]4C3)cccc2O1 (some centres undefined)	3	3	4	7	13	0
CC(C)N(CC#CCC1(O)c2ccccc2-c2ccccc21)CCO	5	2	12	0	28*	-1
C/C=C(\C)C(=O)Nc1cccc(C2=NOC3(C2)C[C@@H](C(N)=O)N(C(=O)c2ccccc2C(=O)c2ccccc2)C3)c1 (some centres undefined)	3	-5	4	0	-1	0
CCN1C(=O)c2cccc3c(N)ccc(c23)C1=O	7	32*	-92	-3	-299	-6
O=C(Cn1nc(C(=O)O)c2ccccc2c1=O)Nc1cc(Cl)ccc1-n1cncn1	4	5	4	2	1	-3
COc1cccc2c1C(=O)C=C(C)C2=O	-8	-3	2	0	0	-3
O=C(O)c1cc(N2N=C(C(F)(F)F)/C(=C/C=C/c3ccco3)C2=O)ccc1Cl	6	9	108*	12	97*	82*
COc1ccc(C(C)=O)c2c1OCCO2	-8	-4	0	5	54*	-1
C#CCN(C(=O)CC1C(=O)NCCN1C/C=C/c1ccccc1)C1CCCCC1 (centres undefined)	3	4	0	-5	44*	-4
CC(=O)c1cc(C)c(OCc2cn(CC(=O)c3ccc(O)cc3)nn2)c(C)c1	2	-4	9	-4	21*	5
SMILES	DDE Tn6 FP inh	Tn7 DDE FP	MBD2 inh	TDP2 inh	UHRF1 MBD2 ctr	LEDGF integ inh
Cc1cc(C(=O)COC(=O)c2ccc(O)cc2)c(C)n1-c1ccccc1F	-1	4	12	-13	21*	-1
COc1ccc(-c2ccc3c(n2)CCCN3S(=O)(=O)c2ccccc2)cc1	7	-5	2	-1	2	-4
C[C@@H]1ON(C)[C@H]2C[C@H]3c4[nH]c5c(-c6cccc(F)c6)cccc5c4CCN3C(=O)[C@@H]12	4	3	0	2	-1	-3
CCCN=C1N/C(=C\c2ccco2)C(=O)N1c1ccccc1	3	0	-4	5	-1	3
N=C1/C(=C/c2ccc(OCc3ccccc3F)cc2)C(=O)N=C2SC(CC(=O)N3CCOCC3)=NN12	-8	-7	13	-4	23*	0
Cc1ccc(S(=O)(=O)NCc2ccccc2)cc1C(=O)N(C)CC(=O)Nc1ccccc1Br	7	-2	1	-15	22*	-5
COc1cc(NCCCCCCN)c2ncccc2c1OC	10	-5	-6	52*	2	40*
CCOP(=O)(OCC)c1nc(-c2cccc3ccccc23)oc1NCc1ccccc1	-4	-3	0	6	4	-2
O=C(COc1ccc(OCc2ccccc2)cc1)NN=C1CCCC1	-1	-5	13	2	34*	5
CON(C)C(=O)C(C)(C)CC#CCN(CC#Cc1ccccc1)S(=O)(=O)c1ccc(C)cc1	3	3	1	-4	0	1
CNc1ccc(Br)cc(C(=O)/C=C/c2cc(OC)ccc2OC)c1=O	-2	5	1	-2	-1	10
CCOc1ccc(/C=N/Nc2ccccn2)cc1OC	9	-2	-2	3	47*	2
Cc1ccccc1Cn1cc(COC(=O)NCCc2c[nH]c3ccccc23)nn1	4	0	2	4	5	3
COc1cc(NC(C)CCCNC(C)C)c2ncccc2c1OC (centres undefined)	-6	-5	-7	16	-1	14*
CCCS(=O)(=O)Nc1c(C(=O)OC)[nH]c2ccccc12	3	-3	8	12	22*	1
Nc1[nH]c(C(=O)c2ccccc2)c(-c2cccc(C(F)(F)F)c2)c1C(=O)c1c[nH]c2ccccc12	-12	-1	4	2	-1	1
Cc1cc(C)cc(Cn2cc(CN3CC(N4CCN(C)CC4)CS3(=O)=O)nn2)c1 (centres undefined)	5	-4	5	0	24*	-1
Fc1cccc(Cl)c1CNC(c1ccccc1)c1ccccc1	-3	-2	-4	-2	58*	2
